Consider 11 compounds from ChEMBL document CHEMBL1133793, “Polyamines with N-(3-phenylpropyl) substituents are effective competitive inhibitors of trypanothione reductase and trypanocidal agents” (Bioorg Med Chem Lett, 2001).

One assay has as its target Trypanothione reductase (Trypanosoma cruzi, UniProt P28593). Put plainly: Tested for binding affinity against trypanothione reductase from Trypanosoma cruzi. In outline: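 Recombinant T. cruzi TR purified from glutathione reductase-deficient E. coli SG5 strain. Activity read as NADPH oxidation at 340 nm, 23 °C, in HEPES 100 mM pH 7.25 with EDTA 1 mM, NADPH 0.18 mM and TR 2.2 µg/mL. Velocities taken at five trypanothione levels (15-75 µM) and five inhibitor levels. Km(obs) fitted by Michaelis–Menten; Ki from weighted regression of Km(obs) against [I].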

The subject of assay [1] is Trypanosoma brucei. The experiment in a line: Tested in vitro for trypanocidal activity against KETRI 269 an uncloned clinical isolate of Trypanosoma brucei. rhodesiense. The class given is functional, organism-based. In a few lines: (§1)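 Bloodstream-form trypanosomes were grown in vitro in culture medium containing fetal bovine serum, which the paper notes contains polyamine oxidase. IC50 values in µM.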

Assay [2] deals with Trypanosoma brucei. The experiment in a line: Tested in vitro for trypanocidal activity against a drug sensitive strain of Trypanosoma brucei Lab 110 EATRO. The format is functional, organism-based. In outline:
as §1

Assay [3] concerns Trypanosoma brucei. The experiment in a line: Tested in vitro for trypanocidal activity against KETRI 243-As-10-3 a pentamidine and melarsoprol resistant clone of Trypanosoma brucei. rhodesiense KETRI 243. The class given is functional, organism-based. In outline:
as §1

The test system of assay [4] is Trypanosoma brucei. The experiment in a line: Tested in vitro for trypanocidal activity against KETRI 243 an uncloned clinical isolate of Trypanosoma brucei. rhodesiense. The class given is functional, organism-based. In a few lines: as §1

Trypanothione reductase, sequence (P28593 whole entry): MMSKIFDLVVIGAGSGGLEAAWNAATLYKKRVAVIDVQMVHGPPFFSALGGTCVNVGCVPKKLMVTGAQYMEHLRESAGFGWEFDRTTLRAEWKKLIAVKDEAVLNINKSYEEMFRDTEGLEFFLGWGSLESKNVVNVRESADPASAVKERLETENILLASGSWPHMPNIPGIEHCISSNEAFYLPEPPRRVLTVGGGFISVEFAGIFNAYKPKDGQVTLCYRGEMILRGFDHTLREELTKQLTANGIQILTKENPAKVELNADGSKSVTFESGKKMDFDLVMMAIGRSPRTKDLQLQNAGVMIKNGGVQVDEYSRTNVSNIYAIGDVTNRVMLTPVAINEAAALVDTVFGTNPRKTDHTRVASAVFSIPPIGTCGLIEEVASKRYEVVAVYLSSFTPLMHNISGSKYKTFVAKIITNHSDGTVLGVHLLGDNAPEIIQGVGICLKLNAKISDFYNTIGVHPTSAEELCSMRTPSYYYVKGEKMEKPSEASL

`c1ccc(CCCNCCCN(CCCCN(CCCc2ccccc2)CCCN(CCCc2ccccc2)CCCc2ccccc2)CCCc2ccccc2)cc1`: the affinity at Trypanothione reductase, expressed as Ki, was 151 nM. In addition, the half-maximal inhibitory concentration (IC50) (commonly the concentration that inhibits the measured activity by half) stood at 2200 nM with Trypanosoma brucei [1], 3050 nM with Trypanosoma brucei [2], 5500 nM with Trypanosoma brucei [3] and 3350 nM in the assay with Trypanosoma brucei [4].

Consider `c1ccc(CCCN(CCCCN(CCCc2ccccc2)CCCN(CCCc2ccccc2)CCCc2ccccc2)CCCN(CCCc2ccccc2)CCCc2ccccc2)cc1`, for which the affinity at Trypanothione reductase, expressed as Ki, was 10300 nM. Further, the IC50 in the assay with Trypanosoma brucei [1] is 30500 nM; in the assay with Trypanosoma brucei [2], 22000 nM; with Trypanosoma brucei [3], 24000 nM; in the assay on Trypanosoma brucei [4], 35000 nM.

As for `NCCCCN(CCCNCCCc1ccccc1)CCCc1ccccc1.NCCCN(CCCCNCCCc1ccccc1)CCCc1ccccc1`, on Trypanothione reductase, the Ki (commonly the equilibrium dissociation constant of an inhibitor or competing ligand from its target) is 4670 nM. Also, the 50% inhibitory concentration (IC50) is 380 nM with Trypanosoma brucei [1], 310 nM with Trypanosoma brucei [2], 570 nM in the assay on Trypanosoma brucei [3] and 530 nM in the assay with Trypanosoma brucei [4].

At Trypanothione reductase, `c1ccc(CCCNCCCN(CCCCN(CCCNCCCc2ccccc2)CCCc2ccccc2)CCCc2ccccc2)cc1` displayed a Ki of 614 nM. The concentration for half-maximal inhibition (IC50) turned out to be 160 nM with Trypanosoma brucei [1], 120 nM in the assay on Trypanosoma brucei [2], 150 nM in the assay on Trypanosoma brucei [3] and 140 nM in the assay with Trypanosoma brucei [4].

Consider `NCCCN(CCCCN(CCCN)CCCc1ccccc1)CCCc1ccccc1`, for which the IC50 in the assay with Trypanosoma brucei [1] was 580 nM; in the assay with Trypanosoma brucei [2], 660 nM; in the assay on Trypanosoma brucei [3], 660 nM; in the assay with Trypanosoma brucei [4], 790 nM.

At Trypanothione reductase, `NCCCNCCCCNCCCNCCCc1ccccc1` had a Ki of 37600 nM.

In turn, `NCCCCN(CCCN)CCCc1ccccc1` showed a Ki at Trypanothione reductase of 14100 nM.

In turn, `c1ccc(CCCNCCCCN(CCCNCCCc2ccccc2)CCCc2ccccc2)cc1` returned an inhibition constant (Ki) at Trypanothione reductase of 3500 nM. Also, the 50% inhibitory concentration (IC50) in the assay on Trypanosoma brucei [1] was found to be 540 nM; in the assay with Trypanosoma brucei [2], 220 nM; in the assay with Trypanosoma brucei [3], 460 nM; in the assay on Trypanosoma brucei [4] it was 360 nM.

Regarding `NCCCN(CCCCN(CCCNCCCc1ccccc1)CCCc1ccccc1)CCCc1ccccc1`, the affinity at Trypanothione reductase, expressed as Ki, was 1380 nM. The IC50 came out at 160 nM in the assay on Trypanosoma brucei [1], 270 nM in the assay on Trypanosoma brucei [2], 160 nM in the assay on Trypanosoma brucei [3] and 160 nM with Trypanosoma brucei [4].

For the compound `c1ccc(CCCNCCCNCCCCNCCCNCCCc2ccccc2)cc1`, at Trypanothione reductase, the Ki amounted to 12300 nM. Also, the concentration for half-maximal inhibition (IC50) with Trypanosoma brucei [1] is 1800 nM; in the assay with Trypanosoma brucei [2] it was 810 nM; with Trypanosoma brucei [3] it was 2200 nM; in the assay on Trypanosoma brucei [4] it was 1500 nM.

On to `c1ccc(CCCNCCCNCCCCNCCCN(CCCc2ccccc2)CCCc2ccccc2)cc1`, for which the affinity on Trypanothione reductase corresponds to a Ki of 3620 nM. Besides, the half-inhibitory concentration (IC50) was determined as 270 nM in the assay on Trypanosoma brucei [1], 400 nM in the assay with Trypanosoma brucei [2], 530 nM with Trypanosoma brucei [3] and 160 nM in the assay with Trypanosoma brucei [4].
